Experimental data of several laboratories.
Each line is one published result; the experiments were not run side by side.
PIK3CA E545A: Phosphatidylinositol 4,5-bisphosphate 3-kinase catalytic subunit alpha isoform (PIK3CA, Homo sapiens, UniProt P42336, E545A)
PIK3CA I800L: Phosphatidylinositol 4,5-bisphosphate 3-kinase catalytic subunit alpha isoform (PIK3CA, Homo sapiens, UniProt P42336, I800L)
PIK3CA E545K: Phosphatidylinositol 4,5-bisphosphate 3-kinase catalytic subunit alpha isoform (PIK3CA, Homo sapiens, UniProt P42336, E545K)
PIK3CA: Phosphatidylinositol 4,5-bisphosphate 3-kinase catalytic subunit alpha isoform (PIK3CA, Homo sapiens, UniProt P42336)
PIK3CA C420R: Phosphatidylinositol 4,5-bisphosphate 3-kinase catalytic subunit alpha isoform (PIK3CA, Homo sapiens, UniProt P42336, C420R)
PIK3CA E542K: Phosphatidylinositol 4,5-bisphosphate 3-kinase catalytic subunit alpha isoform (PIK3CA, Homo sapiens, UniProt P42336, E542K)
PIK3CA H1047L: Phosphatidylinositol 4,5-bisphosphate 3-kinase catalytic subunit alpha isoform (PIK3CA, Homo sapiens, UniProt P42336, H1047L)

| SMILES | target | read-out | technique | tested at | remaining binding [%] |
| --- | --- | --- | --- | --- | --- |
| F[C@@H]1CCN(c2nccc(-c3cnn4ncccc34)n2)C1 | PIK3CA E545A | binding |  | 1 µM | 92 |
| CCN1CCN(Cc2ccc(C(=O)Nc3ccc(C)c(Oc4ccc5c(c4)CC(=O)N5)c3)cc2C(F)(F)F)CC1 | PIK3CA I800L | binding | competition with immobilised ligand | 1 µM | 95 |
| CNC(=O)[C@@H]1CC[C@@H](n2c(-c3ccc4cnccc4c3)nc3ccc(C(=O)NCc4cccc(C(N)=O)c4)cc32)C1 | PIK3CA E545K | binding | competition with immobilised ligand | 1 µM | 84 |
| Nc1ncc2c(n1)-c1c([nH]c3ccc(C#CC4CC4)cc13)CCCC2 | PIK3CA I800L | binding | competition with immobilised ligand | 1 µM | 81 |
| CC1CCCN1c1nccc(-c2cnn3ncccc23)n1 (stereo not shown) | PIK3CA | binding |  | 1 µM | 100 |
| Cc1cnc(Nc2ccc(C(=O)N3CCC(N4CCCC4)CC3)cc2)nc1-c1cc2ccccc2s1 | PIK3CA | binding | competition with immobilised ligand | 1 µM | 97 |
| CN(CCCC(F)(F)F)c1nccc(-c2cnn3ncccc23)n1 | Phosphatidylinositol 4,5-bisphosphate 3-kinase catalytic subunit alpha isoform (PIK3CA, Homo sapiens, UniProt P42336, Q546K) | binding |  | 1 µM | 69 |
| O=C(NCC1CCOCC1)c1n[nH]cc1NC(=O)c1c(F)cccc1F | PIK3CA C420R | binding | competition with immobilised ligand | 1 µM | 100 |
| COc1ncc2cc3ccccc3nc2c1C#N | PIK3CA C420R | cell-free assay | competition with immobilised ligand | 5 µM | 78 |
| O=C(c1ccc(Nc2nccc(-c3cc4ccccc4s3)n2)cc1)N1CCC(N2CCCC2)CC1 | Phosphatidylinositol 4,5-bisphosphate 3-kinase catalytic subunit alpha isoform (PIK3CA, Homo sapiens, UniProt P42336, M1043I) | binding | competition with immobilised ligand | 1 µM | 81 |
| Cc1c[nH]c2nccc(Oc3c(F)cc(Nc4cc(Cl)nc(N)n4)cc3F)c12 | PIK3CA E545A | cell-free assay | competition with immobilised ligand | 0.1 µM | 88 |
| N[C@H]1CCN(c2nccc(-c3cnn4ncccc34)n2)C1 | PIK3CA | binding |  | 1 µM | 100 |
| O=C(NC[C@@H]1[C@H]2CN(C(=O)OCc3cc(C(F)(F)F)cc(C(F)(F)F)c3)C[C@@H]12)c1ccc2[nH]nnc2c1 | PIK3CA E542K | cell-free assay | competition with immobilised ligand | 1 µM | 75 |
| C[C@H]1CCN(c2nccc(-c3cnn4ncccc34)n2)C1 | PIK3CA E545A | binding |  | 1 µM | 100 |
| CCS(=O)(=O)c1cc2cc(C[C@@](O)(CC(C)(C)c3ccc(F)cc3C(N)=O)C(F)(F)F)[nH]c2cn1 | PIK3CA H1047L | cell-free assay | competition with immobilised ligand | 1 µM | 97 |
| C[C@@H](c1ccc(-n2cnc3c(N)ncnc32)cc1)N1CCc2nn(C)c(Cc3ccccc3)c2C1=O | PIK3CA E545A | binding | competition with immobilised ligand | 0.1 µM | 100 |
| CCOCCn1cc(C(=O)Nc2ccc(-n3nc(-c4cccnc4)cc3C(F)(F)F)cn2)ccc1=O | PIK3CA E545K | cell-free assay | competition with immobilised ligand | 1 µM | 96 |
| COc1cnc(Nc2cccc(S(N)(=O)=O)c2)nc1N1CCN(c2ccccc2)C(=O)C1 | PIK3CA H1047L | binding | competition with immobilised ligand | 1 µM | 90 |
| O=C(Nc1cccnn1)N1CC(C/C=C/c2cncc(Oc3ccc(C(F)(F)F)cn3)n2)C1 | PIK3CA C420R | cell-free assay | competition with immobilised ligand | 1 µM | 66 |
| CN1CCN(c2ccc(Nc3nccc(-c4ccccc4)n3)cc2C(F)(F)F)CC1 | PIK3CA E545A | binding |  | 10 µM | 100 |
| CC(C)CC(=O)N1CCc2nc(-c3ccc(Br)cc3)nc(N(C)Cc3ccccc3)c2C1 | PIK3CA E542K | cell-free assay | competition with immobilised ligand | 0.1 µM | 100 |
| CN(C)c1nccc(-c2cnn3ncccc23)n1 | Phosphatidylinositol 4,5-bisphosphate 3-kinase catalytic subunit alpha isoform (PIK3CA, Homo sapiens, UniProt P42336, H1047Y) | binding |  | 1 µM | 90 |
